The source of these data is ChEMBL document CHEMBL1933045, “Fused thiophene derivatives as MEK inhibitors” (Bioorg Med Chem Lett, 2012).

pIC50: −log10 of the molar value. ≈ marks a conversion by molar mass, not a printed value. Calls of active or inactive are those of the source. No cut-off for these calls is given here.

Data set [1] in a line: Inhibition of Erk phosphorylation in human HT-29 cells. Format: cell-based. In short, it runs like this:
(§1)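 Values are means of two experiments, IC50 in nM.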

The target of data set [2] is Dual specificity mitogen-activated protein kinase kinase; MEK1/2 (Homo sapiens, UniProt P36507+Q02750). Put plainly: Inhibition of human MEK using fluorescein-labelled Erk-tide as substrate after 20 mins by IMAP assay. Summed up: as §1
Data set [3] can be described thus: Aqueous solubility of the compound at pH 7.4. Format: physicochemical.
In the next data set the test system is HT-29. Description: Antiproliferative activity against human HT-29 cells. Format: functional, cell-based. Summed up: as §1
A short description of data set [4]: Intrinsic clearance in rat hepatocytes assessed per 10^6 cells. The class given is ADME, cell-based, Hepatocyte. To be noted: read-out: CLH.
Data set [5] deals with Mus musculus. Put plainly: Inhibition of Erk phosphorylation in PMA-stimulated whole blood in nude mouse bearing human HT-29 cells at 50 mg/kg, po after 18 hrs relative to control. The class given is functional. To be noted: HT-29, Blood. Summed up: (§2)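 Nude mice bearing HT-29 tumours, dosed p.o. with vehicle (0 h) or 50 mg/kg compound; pERK measured in PMA-stimulated whole blood at 1, 6 and 18 h post dose. Plasma drug by LC–MS/MS; significance versus vehicle by one-way ANOVA with Bonferroni post test.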

Data set [6] relates to Mus musculus. Description: Inhibition of Erk phosphorylation in PMA-stimulated whole blood in nude mouse bearing human HT-29 cells at 50 mg/kg, po after 1 hr. The class given is functional, organism-based. On the set-up: dose 50 mg/kg. Summed up:
as §2

Data set [7] has as its system Mus musculus. Description: Inhibition of Erk phosphorylation in PMA-stimulated whole blood in nude mouse bearing human HT-29 cells at 50 mg/kg, po after 6 hrs. Also on record: dose 50 mg/kg. The class given is functional, organism-based. Summed up:
as §2

Data set [8] is described as follows: Cmax in mouse at 10 mg/kg, po. Format: ADME, organism-based. On the set-up: dose 10 mg/kg, route oral. The following applies: in vivo. In short, it runs like this: (§3)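 Female nude mice, single oral dose 10 mg/kg; plasma drug levels measured over time; Cmax and AUClast derived.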
Data set [9] can be described thus: AUC (0 to last) in mouse at 10 mg/kg, po. The class given is ADME, organism-based. Also on record: time 0 - last, dose 10 mg/kg, route oral. To be noted: plasma. In short, it runs like this:
as §3

In data set [10] the test system is Mus musculus. Description: Inhibition of Erk phosphorylation in human HT-29 cells xenografted in nude mouse at 50 mg/kg, po after 18 hrs. Background: Xenograft models place foreign cells or tissue in a host animal.

In general, pIC50 refers to the IC50 on a negative log10 scale, so that one unit is a factor of ten. High values mean a low IC50, low ones a high IC50. For orientation: IC50 means the midpoint of a concentration-inhibition curve. As a reminder, the solubility is the dissolved amount per volume that the medium holds. As to `CC1(C)CNC(=O)c2sc(Nc3ccc(I)cc3Cl)c(C(N)=O)c2C1`, the results for the negative logarithm of the IC50 (pIC50) (in [1]; in the data set with HT-29) were 7.04 and 6.22, respectively. Besides, in data set [2], the IC50 came out at 13 nM. Also, the solubility result in data set [3] (buffer) is “Insoluble”.

Consider `CC1(C)CNC(=O)c2sc(Nc3ccc(I)cc3F)c(C(=O)NC[C@H]3CCCN3)c2C1`, for which the results for the negative logarithm of the IC50 (pIC50) (in data set [1]; with HT-29) were 7.66 and 6.92, respectively. In data set [2], this molecule came in with a concentration for half-maximal inhibition (IC50) of 42 nM.

In the case of `CC1(C)CNC(=O)c2sc(Nc3ccc(I)cc3F)c(C(=O)N[C@@H]3CCNC3)c2C1`, the pIC50 in data set [1] is 8.05; in the data set on HT-29, 7.27. In addition, in data set [2], the IC50 stood at 8 nM.

Consider `CNC(=O)c1c(Nc2ccc(I)cc2Cl)sc2c1CC(C)(C)CNC2=O`, for which the values for the pIC50 (in data set [1]; in the data set with HT-29) were 6.65 and 5.79, respectively. Also, the IC50 in data set [2] is 226 nM.

Turning to `CC(C)(N)CNC(=O)c1c(Nc2ccc(I)cc2Cl)sc2c1CC(C)(C)CNC2=O`, the figures for the pIC50 (in [1]; with HT-29) were 7.89 and 6.95, respectively. The molecule also returned an IC50 in data set [2] of 18 nM.

Take `CC1(C)CNC(=O)c2sc(Nc3ccc(I)cc3Cl)c(C(=O)NOC[C@H](O)CO)c2C1`: the values for the pIC50 (in data set [1]; with HT-29) were 7.12 and 6.05, respectively. In data set [2], this molecule displayed an IC50 of 9 nM.

The inhibition in vivo is how much of the control response was suppressed. A low value points to a weak effect. What is called Cmax is the peak of the concentration-time curve. As usually defined, the AUC(0-t) is exposure summed from dosing to a finite time, without extrapolation to infinity. Read a low AUC(0-t) as less exposure. For the molecule `CC(C)(N)CNC(=O)c1c(Nc2ccc(I)cc2F)sc2c1CC(C)(C)CNC2=O`, the hepatocyte CLint in data set [4] amounted to 2.6 µL/min/1e6 cells. Also, the inhibition in vivo at 50 mg/kg in the data set on Mus musculus [5] was determined as 35%. The inhibition result in the data set on Mus musculus [6] and in the data set with Mus musculus [7] was “Active” each time. In data set [8], the Cmax turned out to be 323 ng/mL. The area under the curve AUC(0-t) in data set [9] came to 1240 ng·h/mL. Also, the results for the negative logarithm of the IC50 (pIC50) (in data set [1]; in the data set with HT-29) were 8.22 and 7.10, respectively. This molecule gave an IC50 in [2] of 14 nM. Besides, the solubility in data set [3] (aqueous, read-out: solubility) is 210 µM (≈ 114 µg/mL). Further, the inhibition result in the data set with Mus musculus [10] was “inactive”.

Take `CC1(C)CNC(=O)c2sc(Nc3ccc(I)cc3F)c(C(N)=O)c2C1`: in [2], the IC50 is on record as 9 nM. For the same molecule, the pIC50 in the data set with HT-29 is 6.80.

With `CCOC(=O)c1c(Nc2ccc(I)cc2F)sc2c1CC(C)(C)CNC2=O`, the IC50 in data set [2] is listed as 305 nM.

Turning to `CC1(C)CNC(=O)c2sc(Nc3ccc(I)cc3F)c(C(=O)N[C@@H]3CCCNC3)c2C1`, the figures for the negative-log IC50 (pIC50) (in data set [1]; in the data set on HT-29) were 8.30 and 7.04, respectively. This molecule also displayed an IC50 in data set [2] of 22 nM.

As to `CC1(C)CNC(=O)c2sc(Nc3ccc(I)cc3Cl)c(C(=O)NC[C@@H](O)CO)c2C1`, the results for the negative logarithm of the IC50 (pIC50) (in data set [1]; in the data set with HT-29) were 7.37 and 6.15, respectively. This molecule also displayed an IC50 in data set [2] of 28 nM.

Turning to `CC1(C)CNC(=O)c2sc(Nc3ccc(I)cc3Cl)c(C(=O)NCC[C@@H](O)CO)c2C1`, the pIC50 in data set [1] is 6.14; with HT-29, 4.92. Besides, the IC50 in [2] amounted to 200 nM.

As for `CC1(C)CNC(=O)c2sc(Nc3ccc(I)cc3F)c(C(=O)NOCCO)c2C1`, the negative logarithm of the IC50 (pIC50) in [1] was 7.74; with HT-29, 6.47. In addition, the IC50 in data set [2] is reported as 7 nM.

In turn, `CC1(C)CNC(=O)c2sc(Nc3ccc(I)cc3F)c(C(=O)O)c2C1` had a pIC50 in [1] of 6.01. Further, in data set [2], the IC50 came out at 14 nM.

`CC1(C)CNC(=O)c2sc(Nc3ccc(I)cc3F)nc2C1`: the pIC50 in data set [1] was 5.81; in the data set with HT-29, 5.05. In [2], this molecule returned an IC50 of 946 nM.

Consider `CC1(C)CNC(=O)c2sc(Nc3ccc(I)cc3F)c(C(=O)NOC[C@H](O)CO)c2C1`, for which the negative logarithm of the IC50 (pIC50) was 7.29 in data set [1] and 5.80 in the data set with HT-29. The molecule also returned an IC50 in [2] of 6 nM.

For `CC1(C)CNC(=O)c2sc(Nc3ccc(I)cc3F)c(C(=O)NCCCO)c2C1`, the pIC50 in data set [1] was 6.85; in the data set on HT-29, 5.21. The molecule also yielded an IC50 in [2] of 309 nM.

In [2], `CCOC(=O)c1c(Nc2ccc(I)cc2Cl)sc2c1CC(C)(C)CNC2=O` had an IC50 of 2617 nM.

On to `CC1(C)CNC(=O)c2sc(Nc3ccc(I)cc3Cl)c(C(=O)N3CCNCC3)c2C1`, for which the pIC50 is 7.35 in data set [1] and 5.98 with HT-29. The same molecule showed an IC50 in data set [2] of 456 nM.
